According to article PMC4559355 (Journal of nuclear medicine : official publication, Society …, 2015):

Legend:
DX3puroβ6 (αvβ6 +) cells = assay: Cell binding and internalization, DX3puroβ6 cells; assay type: cell-based; conditions: in vitro, ratio x:1
Procedure, shortened: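 Radiolabelled tracer was incubated with DX3puroβ6 (αvβ6+) and DX3puro (αvβ6−) cells for 60 min, n = 4 per cell line and condition. Bound and internalized activity are each expressed as a fraction of total radioactivity, with SD. Uptake and internalization ratios are DX3puroβ6 over DX3puro values.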

[1] = Biodistribution, nontumor organs; assay type: in vivo; conditions: female, athymic nude, mouse, iv, total radioactivity
[2] = system: DX3puroβ6 tumor (αvβ6-positive); assay: Biodistribution, DX3puroβ6 xenograft tumor; assay type: in vivo, mouse; conditions: ratio x:1; for DX3puroβ6/DX3puro tumor uptake ratio: paired DX3puroβ6–DX3puro mouse model
Procedure, shortened: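 Female athymic nude mice received subcutaneous DX3puro and DX3puroβ6 cells (3 × 10^6 each) on opposite flanks. Radiotracer in phosphate-buffered saline was given at 1.1–2.0 MBq/animal by tail-vein injection under 2% isoflurane. Mice were killed under 4% isoflurane at 1, 2 and 4 h (n = 3/time point). Tissues were rinsed and γ-counted; values are decay-corrected %ID/g, and ratios are taken from these.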

[3] = Stability in phosphate-buffered saline; assay type: physicochemical; conditions: formulated in phosphate-buffered saline
Mouse serum stability = assay type: in vitro ADME; conditions: mouse serum 0.5 mL + radiotracer 12.5 µL (0.74 MBq), 37°C, 60 min, ethanol precipitation of serum proteins, HPLC
BxPC-3 tumor = assay: Radiotracer stability in BxPC-3 tumor; assay type: in vivo, mouse; conditions: tumor collected 1 h after injection, homogenized, ethanol precipitation, HPLC
Procedure, shortened: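 BxPC-3 xenografts came from 3.5 × 10^6 cells injected subcutaneously in female athymic nude mice. Radiotracer was given intravenously. Tumor was excised 1 h later and homogenized. Proteins were precipitated with ethanol, and supernatant aliquots were analysed by HPLC for intact versus degraded radiotracer.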

[4] = system: BxPC-3 tumor (αvβ6-positive); assay: Biodistribution, BxPC-3 xenograft tumor; assay type: in vivo; conditions: BxPC-3 mouse model, ratio x:1
DX3puroβ6 tumor = assay: Radiotracer stability in DX3puroβ6 tumor; assay type: in vivo, mouse; conditions: tumor collected 1 h after injection, homogenized, ethanol precipitation, HPLC
Procedure, shortened: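 Female athymic nude mice carried paired subcutaneous DX3puroβ6 and DX3puro xenografts (3 × 10^6 cells each, opposite flanks). After intravenous radiotracer, the DX3puroβ6 tumor was harvested at 1 h and homogenized. Proteins were removed by ethanol precipitation, and the supernatant was analysed by HPLC for intact radiotracer.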

[5] = HPLC analysis of urine metabolites; assay type: in vivo; conditions: mouse urine, ethanol precipitation
[6] = gallbladder, stomach, intestine
[7] = paired mouse model, throughout (1, 2 and 4 h)

Compound	Internalization ratio for the DX3puroβ6–DX3puro cell pair (DX3puroβ6 (αvβ6 +) cells)	Uptake (binding) ratio for the DX3puroβ6–DX3puro cell pair (DX3puroβ6 (αvβ6 +) cells)	tissue uptake at 1 h [1, 6] [%ID/g]	DX3puroβ6 tumor–to–DX3puro tumor ratio [2, 7]	DX3puroβ6 tumor–to–blood ratio [2, 7]	Stable in phosphate-buffered saline (time) [3] [h]	Radiotracer remaining intact in mouse serum (Mouse serum stability) [%]	Apparent breakdown of radioactivity extracted from BxPC-3 tumor (BxPC-3 tumor)	BxPC-3–to–blood ratio ([4]; 4 h)	BxPC-3–to–liver ratio ([4]; 4 h)	BxPC-3–to–pancreas ratio [4]	tissue uptake at 1 h ([1]; pancreas) [%ID/g]	tissue uptake at 4 h ([1]; pancreas) [%ID/g]	Apparent metabolic breakdown of radioactivity extracted from DX3puroβ6 tumor (DX3puroβ6 tumor)	DX3puroβ6/DX3puro tumor uptake ratio ([2]; 1 h)	DX3puroβ6/DX3puro tumor uptake ratio ([2]; 4 h)	Minor new peak in urine HPLC (slightly longer retention time) [5] [%]
CC(C)C[C@H](NC(=O)[C@H](CC(=O)O)NC(=O)CNC(=O)[C@H](CCCNC(=N)N)NC(=O)[C@H](CC(C)C)NC(=O)[C@H](CC(N)=O)NC(=O)[C@@H]1CCCN1C(=O)[C@@H](NC(=O)[C@H](C)NC(=O)[C@H](CC(N)=O)NC(=O)c1ccc(F)cc1)C(C)C)C(=O)N[C@@H](CCC(N)=O)C(=O)N[C@H](C(=O)N[C@@H](CC(C)C)C(=O)N[C@@H](C)C(=O)N[C@@H](CCC(N)=O)C(=O)N[C@@H](CCCCN)C(=O)N[C@H](C(=O)N[C@@H](C)C(=O)N[C@@H](CCCNC(=N)N)C(=O)N[C@H](C(=O)NCCOCCOCCOCCOCCOCCOCCOCCOCCOCCOCCOCCOCCOCCOCCOCCOCCOCCOCCOCCOCCOCCOCCOCCOCCOCCOCCOCCOCCC(N)=O)[C@@H](C)O)C(C)C)C(C)C [compound 4, ^18F-FBA-A20FMDV2-PEG28]	9.4	7.1	< 15	greater than 2.5	greater than 2	≥ 4	76	–	–	–	–	–	–	–	–	–	–
CC(C)C[C@H](NC(=O)[C@H](CC(=O)O)NC(=O)CNC(=O)[C@H](CCCNC(=N)N)NC(=O)[C@H](CC(C)C)NC(=O)[C@H](CC(N)=O)NC(=O)[C@@H]1CCCN1C(=O)[C@@H](NC(=O)[C@H](C)NC(=O)[C@H](CC(N)=O)NC(=O)CCOCCOCCOCCOCCOCCOCCOCCOCCOCCOCCOCCOCCOCCOCCOCCOCCOCCOCCOCCOCCOCCOCCOCCOCCOCCOCCOCCOCCNC(=O)c1ccc(F)cc1)C(C)C)C(=O)N[C@@H](CCC(N)=O)C(=O)N[C@H](C(=O)N[C@@H](CC(C)C)C(=O)N[C@@H](C)C(=O)N[C@@H](CCC(N)=O)C(=O)N[C@@H](CCCCN)C(=O)N[C@H](C(=O)N[C@@H](C)C(=O)N[C@@H](CCCNC(=N)N)C(=O)N[C@H](C(=O)NCCOCCOCCOCCOCCOCCOCCOCCOCCOCCOCCOCCOCCOCCOCCOCCOCCOCCOCCOCCOCCOCCOCCOCCOCCOCCOCCOCCOCCC(N)=O)[C@@H](C)O)C(C)C)C(C)C [compound 5, ^18F-FBA-PEG28-A20FMDV2-PEG28]	41	20	< 15	–	greater than 4.5	≥ 4	80	less than 20%	greater than 20	greater than 20	≥ 9	0.46 ± 0.07	0.25 ± 0.07	less than 20%	6.5	10.7	18
